For orientation: IC50 means the concentration that gives 50% inhibition. High values mean weaker potency in that assay, low ones greater potency in that assay.

The record followed here is ChEMBL document CHEMBL1149883, “alpha-Glucosidase inhibitory activity of triterpenoids from Cichorium intybus” (J Nat Prod, 2008).

Activity calls are given as the source filed them. No cut-off for these calls is given here.

Assay [1] is described as follows: (§1) Inhibition of Saccharomyces sp. alpha-glucosidase. In short, it runs like this: (§2)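 Read spectrophotometrically at pH 6.9 and 37 °C in 50 mM sodium phosphate buffer with 100 mM NaCl. Substrate was 0.5 mM p-nitrophenyl α-D-glucopyranoside, and enzyme was 250 m units/mL. The rise in absorbance at 400 nm from PNP-G hydrolysis was followed continuously. 1-Deoxynojirimycin (0.425 mM) and acarbose (0.78 mM) served as positive controls. Modified from Oki et al.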

In assay [2] the test system is Saccharomyces sp. Described as §1. In short, it runs like this:
as §2

In turn, `OC[C@H]1NC[C@H](O)[C@@H](O)[C@@H]1O` [DUVOGLUSTAT] gave an IC50 in assay [1] of 425 µM.

As to `C=C1[C@H](OC(C)=O)C[C@]2(C)CC[C@]3(C)[C@H](CC[C@@H]4[C@@]5(C)CC[C@H](OC(C)=O)C(C)(C)[C@@H]5CC[C@]43C)[C@H]2[C@H]1C`, in assay [1], the IC50 worked out at 10 µM.

Turning to `C=C(C)[C@@H]1CC[C@]2(C(=O)O)CC[C@]3(C)[C@H](CC[C@@H]4[C@@]5(C)CC[C@H](O)C(C)(C)[C@@H]5CC[C@]43C)[C@@H]12`, the outcome in assay [2] was inactive.

`C=C1[C@H](O)C[C@]2(C)CC[C@]3(C)[C@H](CC[C@@H]4[C@@]5(C)CC[C@H](O)C(C)(C)[C@@H]5CC[C@]43C)[C@H]2[C@H]1C`: it took 51.9 µM to reach half-maximal inhibition in assay [1] (IC50).

`O=c1ccc2cc(O)c(O)cc2o1`: the outcome in assay [2] was inactive.

For the molecule `C[C@H]1C(=O)CC[C@@H]2[C@]1(C)CC[C@H]1[C@@]2(C)CC[C@@]2(C)[C@@H]3CC(C)(C)CC[C@]3(C)CC[C@]12C` [FRIEDELINE], half-maximal inhibition in assay [1] (IC50) required 321 µM.

Consider `C=C(C)[C@@H]1CC[C@]2(C)CC[C@]3(C)[C@H](CC[C@@H]4[C@@]5(C)CC[C@H](O)C(C)(C)[C@@H]5CC[C@]43C)[C@@H]12`, for which the result in assay [2] was inactive.

`COc1cc(C(=O)O)ccc1O` [VANILLIC ACID] showed an IC50 in assay [1] of 69 µM.

`CC[C@H](CC[C@@H](C)[C@H]1CC[C@H]2[C@@H]3CC=C4C[C@@H](O)CC[C@]4(C)[C@H]3CC[C@]12C)C(C)C`: in assay [2], the outcome was inactive.

With `C=C1[C@@H]2CC[C@@]3(C)[C@@H](c4ccoc4)OC(=O)C[C@@]13O[C@H]1CC(=O)C(C)(C)[C@H](C(O)C(=O)OC)[C@]12C` (stereo not given in full), the result in assay [2] was inactive.

Consider `C=C(C)[C@@H]1CC[C@]2(CO)CC[C@]3(C)[C@H](CC[C@@H]4[C@@]5(C)CC[C@H](O)C(C)(C)[C@@H]5CC[C@]43C)[C@@H]12`, for which the result in assay [2] was inactive.

For `CC[C@H](/C=C/[C@@H](C)[C@H]1CC[C@H]2[C@@H]3CC=C4C[C@@H](O)CC[C@]4(C)[C@H]3CC[C@]12C)C(C)C`, the outcome in assay [2] was inactive.

`COc1cc(C(=O)O)cc(OC)c1O`: in assay [2], the result was inactive.

With `C=C(C)[C@@H]1CC[C@]2(C=O)CC[C@]3(C)[C@H](CC[C@@H]4[C@@]5(C)CC[C@H](O)C(C)(C)[C@@H]5CC[C@]43C)[C@@H]12`, in assay [2], the result was inactive.

On to `CO[C@H]1O[C@H](CO)[C@H](O)[C@H](O)[C@H]1O`, for which the outcome in assay [2] was inactive.
